In ChEMBL document CHEMBL4732237, “Discovery of 4-alkoxy-2-aryl-6,7-dimethoxyquinolines as a new class of topoisomerase I inhibitors endowed with potent in vitro anticancer activity” (2021):

test system: UACC-257; assay: Growth inhibition of human UACC-257 cells at 10 uM incubated for 48 hrs by sulforhodamine B assay relative to control; type: functional; settings: read-out: GI
How it was run: (§1)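 NCI one-dose screen across a 59-line panel. Cells were grown in RPMI 1640 with 5% FBS and 2 mM L-glutamine, plated and pre-incubated 24 h, then exposed to drug for 48 h at 37 °C, 5% CO2. Adherent cells were fixed with cold TCA (10% final), stained with 0.4% SRB in 1% acetic acid and read at 515 nm. Result is percent growth relative to no-drug control and time-zero cell count.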

Row | Compound | inhibition of growth at 10 µM [%]
1 | COc1cc2nc(-c3ccc(Cl)cc3)cc(OCCN3CCCCC3)c2cc1OC | 3

test system: NCI-H522; assay: Growth inhibition of human NCI-H522 cells at 10 uM incubated for 48 hrs by sulforhodamine B assay relative to control; type: functional; settings: read-out: GI
How it was run: (§2)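 NCI one-dose screen. Cells grown in RPMI 1640 with 5% FBS and 2 mM L-glutamine, plated and incubated 24 h at 37 °C, 5% CO2. DMSO-dissolved drug added, then 48 h further incubation. Adherent cells fixed with cold TCA, suspension cells fixed after settling. Stained with 0.4% SRB, absorbance read at 515 nm. Reported as percent growth relative to no-drug control and time-zero cell number.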

Row | Compound | inhibition of growth at 10 µM [%]
2 | COc1cc2nc(-c3ccc(Cl)cc3)cc(OCCN3CCCCC3)c2cc1OC | 3

test system: MDA-MB-435; assay: Growth inhibition of human MDA-MB-435 cells at 10 uM incubated for 48 hrs by sulforhodamine B assay relative to control; type: functional; settings: read-out: GI
How it was run: (§3)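 NCI-60 single-dose screen. Cells were grown in RPMI 1640 with 5% FBS and 2 mM L-glutamine and plated 24 h before drug addition. Compound was added at one concentration in DMSO-derived medium and incubated for 48 h at 37 °C in 5% CO2. Read-out was SRB protein stain at 515 nm. Result is percent growth versus the no-drug control and the time-zero cell count; values below 0 indicate lethality.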

Row | Compound | inhibition of growth at 10 µM [%]
3 | COc1cc2nc(-c3ccc(Cl)cc3)cc(OCCN3CCCCC3)c2cc1OC | 3

test system: NCI-H460; assay: Growth inhibition of human NCI-H460 cells at 10 uM incubated for 48 hrs by sulforhodamine B assay relative to control; type: functional; settings: read-out: GI; how it was run: as §2

Row | Compound | inhibition of growth at 10 µM [%]
4 | COc1cc2nc(-c3ccc(Cl)cc3)cc(OCCN3CCCCC3)c2cc1OC | 3

test system: SW-620; assay: Growth inhibition of human SW-620 cells at 10 uM incubated for 48 hrs by sulforhodamine B assay relative to control; type: functional; settings: read-out: GI; how it was run: as §1

Row | Compound | inhibition of growth at 10 µM [%]
5 | COc1cc2nc(-c3ccc(Cl)cc3)cc(OCCN3CCCCC3)c2cc1OC | 3

test system: OVCAR-8; assay: Growth inhibition of human OVCAR-8 cells at 10 uM incubated for 48 hrs by sulforhodamine B assay relative to control; type: functional; settings: read-out: GI; how it was run: as §2

Row | Compound | inhibition of growth at 10 µM [%]
6 | COc1cc2nc(-c3ccc(Cl)cc3)cc(OCCN3CCCCC3)c2cc1OC | 3

test system: PC-3; assay: Growth inhibition of human PC-3 cells at 10 uM incubated for 48 hrs by sulforhodamine B assay relative to control; type: functional; settings: read-out: GI; how it was run: as §2

Row | Compound | inhibition of growth at 10 µM [%]
7 | COc1cc2nc(-c3ccc(Cl)cc3)cc(OCCN3CCCCC3)c2cc1OC | 3

test system: SR; assay: Growth inhibition of human SR cells at 10 uM incubated for 48 hrs by sulforhodamine B assay relative to control; type: functional; settings: read-out: GI; how it was run: as §2

Row | Compound | inhibition of growth at 10 µM [%]
8 | COc1cc2nc(-c3ccc(Cl)cc3)cc(OCCN3CCCCC3)c2cc1OC | 3

test system: KM12; assay: Growth inhibition of human KM12 cells at 10 uM incubated for 48 hrs by sulforhodamine B assay relative to control; type: functional; settings: read-out: GI; how it was run: as §3

Row | Compound | inhibition of growth at 10 µM [%]
9 | COc1cc2nc(-c3ccc(Cl)cc3)cc(OCCN3CCCCC3)c2cc1OC | 3

test system: OVCAR-4; assay: Growth inhibition of human OVCAR-4 cells at 10 uM incubated for 48 hrs by sulforhodamine B assay relative to control; type: functional; settings: read-out: GI; how it was run: as §2

Row | Compound | inhibition of growth at 10 µM [%]
10 | COc1cc2nc(-c3ccc(Cl)cc3)cc(OCCN3CCCCC3)c2cc1OC | 3

test system: T47D; assay: Growth inhibition of human T47D cells at 10 uM incubated for 48 hrs by sulforhodamine B assay relative to control; type: functional; settings: read-out: GI; how it was run: as §1

Row | Compound | inhibition of growth at 10 µM [%]
11 | COc1cc2nc(-c3ccc(Cl)cc3)cc(OCCN3CCCCC3)c2cc1OC | 3

test system: SK-MEL-5; assay: Growth inhibition of human SK-MEL-5 cells at 10 uM incubated for 48 hrs by sulforhodamine B assay relative to control; type: functional; settings: read-out: GI; how it was run: as §2

Row | Compound | inhibition of growth at 10 µM [%]
12 | COc1cc2nc(-c3ccc(Cl)cc3)cc(OCCN3CCCCC3)c2cc1OC | 3

test system: OVCAR-5; assay: Growth inhibition of human OVCAR-5 cells at 10 uM incubated for 48 hrs by sulforhodamine B assay relative to control; type: functional; settings: read-out: GI; how it was run: as §2

Row | Compound | inhibition of growth at 10 µM [%]
13 | COc1cc2nc(-c3ccc(Cl)cc3)cc(OCCN3CCCCC3)c2cc1OC | 3

test system: NCI-H23; assay: Growth inhibition of human NCI-H23 cells at 10 uM incubated for 48 hrs by sulforhodamine B assay relative to control; type: functional; settings: read-out: GI; how it was run: as §2

Row | Compound | inhibition of growth at 10 µM [%]
14 | COc1cc2nc(-c3ccc(Cl)cc3)cc(OCCN3CCCCC3)c2cc1OC | 3

test system: HOP-62; assay: Growth inhibition of human HOP-62 cells at 10 uM incubated for 48 hrs by sulforhodamine B assay relative to control; type: functional; settings: read-out: GI; how it was run: as §3

Row | Compound | inhibition of growth at 10 µM [%]
15 | COc1cc2nc(-c3ccc(Cl)cc3)cc(OCCN3CCCCC3)c2cc1OC | 3

test system: Malme-3M; assay: Growth inhibition of human Malme-3M cells at 10 uM incubated for 48 hrs by sulforhodamine B assay relative to control; type: functional; settings: read-out: GI; how it was run: as §2

Row | Compound | inhibition of growth at 10 µM [%]
16 | COc1cc2nc(-c3ccc(Cl)cc3)cc(OCCN3CCCCC3)c2cc1OC | 3

test system: SN12C; assay: Growth inhibition of human SN12C cells at 10 uM incubated for 48 hrs by sulforhodamine B assay relative to control; type: functional; settings: read-out: GI; how it was run: as §2

Row | Compound | inhibition of growth at 10 µM [%]
17 | COc1cc2nc(-c3ccc(Cl)cc3)cc(OCCN3CCCCC3)c2cc1OC | 3

test system: UACC-62; assay: Growth inhibition of human UACC-62 cells at 10 uM incubated for 48 hrs by sulforhodamine B assay relative to control; type: functional; settings: read-out: GI; how it was run: as §1

Row | Compound | inhibition of growth at 10 µM [%]
18 | COc1cc2nc(-c3ccc(Cl)cc3)cc(OCCN3CCCCC3)c2cc1OC | 3
